The results in this text go back to ChEMBL document CHEMBL2311278, “Novel fluorescent cephalosporins: synthesis, antimicrobial activity and photodynamic inactivation of antibiotic resistant bacteria” (2013).

The test system of assay [1] is Klebsiella pneumoniae. Kind of assay: Antibacterial activity against Klebsiella pneumoniae ATCC 700603 after 24 hrs. It counts as functional. The note with it: ATCC 700603, 24 h. The method, boiled down: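 Broth microdilution in Mueller-Hinton medium. A single LB-plate colony was grown in Mueller-Hinton broth at 35 °C for 2–6 h to 10⁸ CFU/mL by turbidimetry. Compounds were dissolved in ddH₂O and serially diluted in Mueller-Hinton medium from 256 downward. About 10⁶ CFU/mL bacteria were added, and plates were incubated at 37 °C for 24 h.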

The subject of assay [2] is Staphylococcus aureus ATCC 25923. Kind of assay: Binding affinity to Staphylococcus aureus ATCC 25923 assessed per 10^8 cells/ml at 50 uM after overnight incubation by fluorescence analysis.
The subject of assay [3] is Staphylococcus aureus. The assay can be described thus: Binding affinity to methicillin-resistant Staphylococcus aureus MRSA2 assessed per 10^8 cells/ml at 50 uM after overnight incubation by fluorescence analysis. Type of assay: functional, organism-based. The method, boiled down:
(§1)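 Incubated with compound, then pelleted, dissolved in 2% SDS, held at 4 °C overnight and sonicated 30 min. Fluorescence intensity compared with that of free compound (50 µM, or 5 µM for the more fluorescent analogue); expressed per 10⁸ cells/mL.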

Assay [4] relates to Klebsiella pneumoniae. Kind of assay: Photodynamic inactivation of Klebsiella pneumoniae ATCC 700603 assessed as lethality at 6 uM after overnight incubation by traditional surface plating method in presence of 189 J/cm 2 white light irradiation. Type of assay: functional. The gist of the method:
(§2)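 Mixed 1:1 with compound and kept in the dark at 37 °C for 30 min with shaking, then exposed to filtered xenon white light (400–800 nm, 350 mW/cm²). Cells diluted in PBS, ~10⁴ CFU/mL plated on LB agar and grown overnight at 37 °C. Treated-and-irradiated CFU divided by untreated, unirradiated CFU; triplicate. Dark controls had no irradiation.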

Assay [5] has as its system Klebsiella pneumoniae. Kind of assay: Photodynamic inactivation of Klebsiella pneumoniae ATCC 700603 assessed as lethality at 6 uM after overnight incubation by traditional surface plating method in presence of 126 J/cm 2 white light irradiation. It counts as functional. The gist of the method: as §2
Assay [6] has as its system Staphylococcus aureus. Kind of assay: Binding affinity to methicillin-resistant Staphylococcus aureus MRSA1 assessed per 10^8 cells/ml at 50 uM after overnight incubation by fluorescence analysis. Type of assay: functional, organism-based. The method, boiled down:
as §1

Assay [7] concerns Staphylococcus aureus. The assay can be described thus: Binding affinity to methicillin-resistant Staphylococcus aureus MRSA1 at 50 uM after overnight incubation by confocal image analysis. Type of assay: functional, organism-based. The gist of the method:
(§3)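 Incubated with 50 µM compound in the dark with shaking, washed twice in PBS and imaged by confocal fluorescence and differential interference contrast microscopy.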

The nature of assay [8]: Binding affinity to Klebsiella pneumoniae ATCC 700603 at 50 uM after overnight incubation by confocal image analysis.
Assay [9] has as its system Staphylococcus aureus. The assay can be described thus: Binding affinity to methicillin-resistant Staphylococcus aureus MRSA2 at 50 uM after overnight incubation by confocal image analysis. Type of assay: functional, organism-based. The method, boiled down:
as §3

Assay [10] deals with Staphylococcus aureus. Kind of assay: Antibacterial activity against methicillin-resistant Staphylococcus aureus MRSA1 after 24 hrs. It counts as functional. The note with it: MRSA1, 24 h. The method, boiled down: (§4)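 Broth microdilution in Mueller–Hinton medium. Inocula grown from single colonies at 35 °C to 10⁸ CFU/mL by turbidimetry, then added at ~10⁶ CFU/mL to serial dilutions of compound starting at 256 µg/mL (stocks in ddH2O). Incubated 37 °C for 24 h.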

For assay [11], the system named is Klebsiella pneumoniae. Kind of assay: Antibacterial activity against Klebsiella pneumoniae ATCC 700603 assessed as lethality at 10 uM after overnight incubation by traditional surface plating method. Type of assay: functional. The method, boiled down:
as §2

Assay [12] concerns Klebsiella pneumoniae. Kind of assay: Photodynamic inactivation of Klebsiella pneumoniae ATCC 700603 assessed as lethality at 10 uM after overnight incubation by traditional surface plating method in presence of 350 mW/cm2 white light irradiation. It counts as functional. The method, boiled down: as §2
In assay [13] the test system is Staphylococcus aureus. The assay can be described thus: Antibacterial activity against methicillin-resistant Staphylococcus aureus MRSA2 after 24 hrs. Type of assay: functional. The note with it: MRSA2, 24 h. The method, boiled down:
as §4

Assay [14] has as its system metallo-beta-lactamase L1 (Stenotrophomonas maltophilia). The assay can be described thus: Activity at Stenotrophomonas maltophilia metallo-beta-lactamase L1 expressed in Escherichia coli BL21 (DE3) by Michaelis-Menten equation analysis.
Assay [15] has as its system metallo-beta-lactamase CcrA (Bacteroides fragilis). The assay can be described thus: Activity at Bacteroides fragilis metallo-beta-lactamase CcrA expressed in Escherichia coli BL21 (DE3) by Michaelis-Menten equation analysis.
Assay [16] concerns Staphylococcus aureus. Kind of assay: Binding affinity to methicillin-resistant Staphylococcus aureus MRSA1 assessed per 10^8 cells/ml at 5 uM after overnight incubation by fluorescence analysis. It counts as functional, organism-based. The method, boiled down: as §1
Assay [17] has as its system Staphylococcus aureus ATCC 25923. The assay can be described thus: Binding affinity to Staphylococcus aureus ATCC 25923 assessed per 10^8 cells/ml at 5 uM after overnight incubation by fluorescence analysis.
The subject of assay [18] is Staphylococcus aureus. Kind of assay: Binding affinity to methicillin-resistant Staphylococcus aureus MRSA2 assessed per 10^8 cells/ml at 5 uM after overnight incubation by fluorescence analysis. Type of assay: functional, organism-based. The gist of the method: as §1

Activity calls are given as the source filed them. The calls are words filed in the database; no cut-off is given here.

Usually MIC stands for the least concentration at which growth counts as inhibited. Low readings indicate greater potency, high ones weaker potency. As a reminder, the Km is the concentration of substrate that gives half-maximal velocity. As a reminder, the Vmax is the rate approached at saturating substrate. What is called kcat is the number of substrate molecules converted per active site and unit of time at saturation.

On to `O=C(Cc1cccs1)N[C@@H]1C(=O)N2C(C(=O)O)=C(CSc3ccc(NC(=O)c4cc5ccccc5oc4=O)cc3)CS[C@H]12`, for which the minimal inhibitory concentration (MIC) against Klebsiella pneumoniae [1], against Staphylococcus aureus [10] and in the assay on Staphylococcus aureus [13] was more than 128 µg/mL each time. Moreover, the Activity is 2.13 µM in assay [2]; 1.82 µM in the assay with Staphylococcus aureus [3]; more than 95% in the assay on Klebsiella pneumoniae [4]; 84% in the assay with Klebsiella pneumoniae [5]; 2.15 µM with Staphylococcus aureus [6]; less than 5% in the assay with Klebsiella pneumoniae [11]. Besides, the Activity with Klebsiella pneumoniae [12] is more than 65%. Moreover, the result (in the assay on Staphylococcus aureus [7]; in [8]; in the assay with Staphylococcus aureus [9]) was Active. Further, the Km in assay [14] came to 6.02 µM; in assay [15] it was 38.3 µM. The figures for the Vmax in assay [14] and in assay [15] were 0.471 µM/s and 1.05 µM/s, respectively. The kcat turned out to be 23.5 s⁻¹ in assay [14] and 209 s⁻¹ in [15].
`O=C(O)c1cc2c(ccc3ccccc32)oc1=O`: the Activity is 0.03 µM with Staphylococcus aureus [16], 0.044 µM in assay [17] and 0.033 µM in the assay with Staphylococcus aureus [18]. The outcome in the assay on Klebsiella pneumoniae [5] was inactive.
`O=C(Cc1cccs1)N[C@@H]1C(=O)N2C(C(=O)O)=C(CSc3ccc(NC(=O)c4cc5c(ccc6ccccc65)oc4=O)cc3)CS[C@H]12`: the MIC in the assay on Klebsiella pneumoniae [1], against Staphylococcus aureus [10] and in the assay with Staphylococcus aureus [13] was more than 128 µg/mL throughout. Further, the Activity came out at 6.59 µM in assay [2], 2.95 µM in the assay on Staphylococcus aureus [3] and 3.14 µM in the assay on Staphylococcus aureus [6]. The result with Klebsiella pneumoniae [5] was inactive. Further, the figures for the Km in [14] and in assay [15] were 20.2 µM and 24.4 µM, respectively. For the same compound, the maximal velocity (Vmax) in [14] is 0.59 µM/s; in [15], 0.604 µM/s. Further, the kcat in assay [14] amounted to 29.5 s⁻¹; in assay [15], 121 s⁻¹.
Take `O=C(O)c1cc2ccccc2oc1=O`: the Activity in assay [2] is 0.68 µM; in the assay on Staphylococcus aureus [3], 0.81 µM; with Staphylococcus aureus [6] it was 0.71 µM.
